Assay results from ChEMBL document CHEMBL1149321, “Synthesis, radiosynthesis, and biological evaluation of carbon-11 and iodine-123 labeled 2beta-carbomethoxy-3beta-[4'-((Z)-2-haloethenyl)phenyl]tropanes: candidate radioligands for in vivo imaging of the serotonin transporter” (J Med Chem, 2004).

Assays:
[1] = system: Rattus norvegicus; assay: Distribution in occipital cortex of rat brain after intravenous administration by using [123I]ZIET after 30 min; format: ADME, organism-based; settings: in vivo, 0.5 h
Method in brief: (§1)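 Male Sprague–Dawley rats (200–250 g), fed ad libitum, given ~20 μCi radiotracer iv via tail-vein cannula in 0.2 mL 10% ethanol/saline under ketamine/xylazine im anesthesia. Killed at 5, 30, 60 or 120 min (n = 5; n = 4 at 120 min). Brain regions dissected, weighed, gamma-counted with dose standards, decay-corrected; mean %ID/g ± SE.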

[2] = Ratio of radioactivity in rest of rat brain to that of rat cerebellum after intravenous administration after 60 min; format: functional
Method in brief: (§2)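 Male Sprague–Dawley rats (200–250 g) given ~20 μCi [123I] tracer iv in 0.2 mL 10% ethanol/saline under ketamine/xylazine; killed at 5, 30, 60, 120 min (n = 5; n = 4 at 120 min). Brain regions dissected, gamma counted, decay-corrected to %ID/g; regional uptake divided by cerebellum.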

[3] = system: Rattus norvegicus; assay: Distribution of the radio labelled compound in blood of rat brain after intravenous administration in presence of citalopram after 60 min; format: ADME, organism-based; settings: in vivo, 1 h
Method in brief: (§3)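 Male Sprague–Dawley rats (200–250 g), ketamine/xylazine anesthesia, tail-vein cannula. Blocker (4 mg/kg) or nothing given 15 min before iv [123I]ZIET in 10% ethanol/saline. Killed 60 min post-tracer.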

[4] = system: Rattus norvegicus; assay: Distribution of the radio labelled compound in rest of rat brain after intravenous administration in presence of RTI-113 after 60 min; format: ADME, organism-based; settings: in vivo, 1 h
Method in brief: (§4)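 Male Sprague–Dawley rats (200–250 g) under ketamine/xylazine anaesthesia with tail-vein cannulas. Blocker or none given 15 min before ~20 μCi [123I] tracer iv in 0.2 mL 10% ethanol/saline; blocker dose 4 mg/kg.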

[5] = system: Rattus norvegicus; assay: Distribution in blood of rat brain after intravenous administration by using [123I]ZIET after 5 min; format: ADME, organism-based; settings: in vivo; method in brief: as §1
[6] = Ratio of radioactivity in occipital cortex of rat brain to that of rat cerebellum after intravenous administration after 120 min; format: functional; method in brief: as §2
[7] = system: Rattus norvegicus; assay: Distribution in rest of rat brain after intravenous administration by using [123I]ZIET after 30 min; format: ADME, organism-based; settings: in vivo, 0.5 h; method in brief: as §1
[8] = system: Rattus norvegicus; assay: Distribution of the radio labelled compound in cerebellum of rat brain after intravenous administration in presence of RTI-113 after 60 min; format: ADME, organism-based; settings: in vivo, 1 h; method in brief: as §3
[9] = system: Rattus norvegicus; assay: Distribution in cerebellum of rat brain after intravenous administration by using [123I]ZIET after 120 min; format: ADME, organism-based; settings: in vivo, 2 h; method in brief: as §1
[10] = system: Rattus norvegicus; assay: Distribution in cerebellum of rat brain after intravenous administration by using [123I]ZIET after 5 min; format: ADME, organism-based; settings: in vivo; method in brief: as §1
[11] = system: Rattus norvegicus; assay: Distribution in hypothalamus of rat brain after intravenous administration by using [123I]ZIET after 30 min; format: ADME, organism-based; settings: in vivo, 0.5 h; method in brief: as §1
[12] = Ratio of radioactivity in striatum of rat brain to that of rat cerebellum after intravenous administration after 5 min; format: functional; method in brief: as §2
[13] = system: Rattus norvegicus; assay: Distribution of the radio labelled compound in brainstem of rat brain after intravenous administration in presence of reboxetine after 60 min; format: ADME, organism-based; settings: in vivo, 1 h; method in brief: as §3
[14] = system: Rattus norvegicus; assay: Distribution in frontal cortex of rat brain after intravenous administration by using [123I]ZIET after 120 min; format: ADME, organism-based; settings: in vivo, 2 h; method in brief: as §1
[15] = system: Rattus norvegicus; assay: Distribution of the radio labelled compound in occipital cortex of rat brain after intravenous administration in absence of blocker after 60 min; format: ADME, organism-based; settings: in vivo, 1 h; method in brief: as §4
[16] = system: Rattus norvegicus; assay: Distribution in thyroid of rat brain after intravenous administration by using [123I]ZIET after 120 min; format: ADME, organism-based, Thyroid gland; settings: in vivo, 2 h; method in brief: as §1
[17] = Ratio of radioactivity in frontal cortex of rat brain to that of rat cerebellum after intravenous administration after 5 min; format: functional; method in brief: as §2
[18] = system: Rattus norvegicus; assay: Distribution of the radio labelled compound in blood of rat brain after intravenous administration in absence of blocker after 60 min; format: ADME, organism-based; settings: in vivo, 1 h; method in brief: as §3
[19] = system: Rattus norvegicus; assay: Distribution of the radio labelled compound in occipital cortex of rat brain after intravenous administration in presence of citalopram after 60 min; format: ADME, organism-based; settings: in vivo, 1 h; method in brief: as §4
[20] = system: Rattus norvegicus; assay: Distribution in striatum of rat brain after intravenous administration by using [123I]ZIET after 120 min; format: ADME, organism-based; settings: in vivo, 2 h; method in brief: as §1
[21] = Ratio of radioactivity in hippocampus of rat brain to that of rat cerebellum after intravenous administration after 120 min; format: functional; method in brief: as §2
[22] = Ratio of radioactivity in hypothalamus of rat brain to that of rat cerebellum after intravenous administration after 5 min; format: functional; method in brief: as §2
[23] = system: Rattus norvegicus; assay: Distribution in thyroid of rat brain after intravenous administration by using [123I]ZIET after 60 min; format: ADME, organism-based, Thyroid gland; settings: in vivo, 1 h; method in brief: as §1
[24] = Ratio of radioactivity in rest of rat brain to that of rat cerebellum after intravenous administration after 120 min; format: functional; method in brief: as §2
[25] = system: Rattus norvegicus; assay: Distribution in brainstem of rat brain after intravenous administration by using [123I]ZIET after 5 min; format: ADME, organism-based; settings: in vivo; method in brief: as §1
[26] = Ratio of radioactivity in hippocampus of rat brain to that of rat cerebellum after intravenous administration after 30 min; format: functional; method in brief: as §2
[27] = Ratio of radioactivity in hypothalamus of rat brain to that of rat cerebellum after intravenous administration after 120 min; format: functional; method in brief: as §2
[28] = system: Rattus norvegicus; assay: Distribution of the radio labelled compound in frontal cortex of rat brain after intravenous administration in absence of blocker after 60 min; format: ADME, organism-based; settings: in vivo, 1 h; method in brief: as §4
[29] = system: Rattus norvegicus; assay: Distribution of the radio labelled compound in rest of rat brain after intravenous administration in absence of blocker after 60 min; format: ADME, organism-based; settings: in vivo, 1 h; method in brief: as §4
[30] = system: Rattus norvegicus; assay: Distribution of the radio labelled compound in blood of rat brain after intravenous administration in presence of RTI-113 after 60 min; format: ADME, organism-based; settings: in vivo, 1 h; method in brief: as §3
[31] = system: Rattus norvegicus; assay: Distribution of the radio labelled compound in hypothalamus of rat brain after intravenous administration in presence of citalopram after 60 min; format: ADME, organism-based; settings: in vivo, 1 h; method in brief: as §4
[32] = system: Rattus norvegicus; assay: Distribution in rest of rat brain after intravenous administration by using [123I]ZIET after 5 min; format: ADME, organism-based; settings: in vivo; method in brief: as §1
[33] = system: Rattus norvegicus; assay: Distribution in occipital cortex of rat brain after intravenous administration by using [123I]ZIET after 120 min; format: ADME, organism-based; settings: in vivo, 2 h; method in brief: as §1
[34] = system: Rattus norvegicus; assay: Distribution of the radio labelled compound in occipital cortex of rat brain after intravenous administration in presence of RTI-113 after 60 min; format: ADME, organism-based; settings: in vivo, 1 h; method in brief: as §4
[35] = Ratio of radioactivity in brainstem of rat brain to that of rat cerebellum after intravenous administration after 30 min; format: functional; method in brief: as §2
[36] = system: Rattus norvegicus; assay: Distribution in striatum of rat brain after intravenous administration by using [123I]-ZIET after 5 min; format: ADME, organism-based; settings: in vivo; method in brief: as §1
[37] = Ratio of radioactivity in striatum of rat brain to that of rat cerebellum after intravenous administration after 60 min; format: functional; method in brief: as §2
[38] = Ratio of radioactivity in striatum of rat brain to that of rat cerebellum after intravenous administration after 30 min; format: functional; method in brief: as §2
[39] = Ratio of radioactivity in brainstem of rat brain to that of rat cerebellum after intravenous administration after 60 min; format: functional; method in brief: as §2
[40] = Ratio of radioactivity in occipital cortex of rat brain to that of rat cerebellum after intravenous administration after 30 min; format: functional; method in brief: as §2
[41] = system: Rattus norvegicus; assay: Distribution in cerebellum of rat brain after intravenous administration by using [123I]ZIET after 30 min; format: ADME, organism-based; settings: in vivo, 0.5 h; method in brief: as §1
[42] = Ratio of radioactivity in hippocampus of rat brain to that of rat cerebellum after intravenous administration after 60 min; format: functional; method in brief: as §2
[43] = system: Rattus norvegicus; assay: Distribution of the radio labelled compound in striatum of rat brain after intravenous administration in presence of reboxetine after 60 min; format: ADME, organism-based; settings: in vivo, 1 h; method in brief: as §4
[44] = system: Rattus norvegicus; assay: Distribution in frontal cortex of rat brain after intravenous administration by using [123I]-ZIET after 30 min; format: ADME, organism-based; settings: in vivo, 0.5 h; method in brief: as §1

SMILES: COC(=O)C1C(c2ccc(/C=C\[123I])cc2)CC2CCC1N2C (centres undefined)
- Activity [1]: 0.76
- Ratio [2]: 2
- Activity [3]: 0.21
- Activity [4]: 0.36
- Activity [5]: 0.45
- Ratio [6]: 3
- Activity [7]: 0.66
- Activity [8]: 0.13
- Activity [9]: 0.14
- Activity [10]: 0.34
- Activity [11]: 0.68
- Ratio [12]: 1.1
- Activity [13]: 0.36
- Activity [14]: 0.48
- Activity [15]: 0.46
- Activity [16]: 2.12
- Ratio [17]: 1.3
- Activity [18]: 0.22
- Activity [19]: 0.2
- Activity [20]: 0.52
- Ratio [21]: 3.4
- Ratio [22]: 1.1
- Activity [23]: 1.11
- Ratio [24]: 2.8
- Activity [25]: 0.35
- Ratio [26]: 1.7
- Ratio [27]: 4.3
- Activity [28]: 0.53
- Activity [29]: 0.37
- Activity [30]: 0.24
- Activity [31]: 0.2
- Activity [32]: 0.38
- Activity [33]: 0.42
- Activity [34]: 0.42
- Ratio [35]: 1.5
- Activity [36]: 0.39
- Ratio [37]: 2.6
- Ratio [38]: 1.8
- Ratio [39]: 2
- Ratio [40]: 1.8
- Activity [41]: 0.42
- Ratio [42]: 2.3
- Activity [43]: 0.45
- Activity [44]: 0.82
